# Assay outcomes deposited in PubChem by several laboratories.
# CHT inh = inhibitors of human choline transporter CHT; actives 0.86% (n = 310,000); AID 488975, 2010; CHT-expressing cells, membrane potential dye, choline response; hits give low values; B-score at 10 µM;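 active = B-score over 3 SD under the library average, and starting fluorescence ratio not unusually high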;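 also: choline stimulus applied at its EC90 after an EC20 pre-addition; B-score computed on integrated fluorescence ratio after choline addition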
# Target sequence (Q9GZV3 whole entry, looked up): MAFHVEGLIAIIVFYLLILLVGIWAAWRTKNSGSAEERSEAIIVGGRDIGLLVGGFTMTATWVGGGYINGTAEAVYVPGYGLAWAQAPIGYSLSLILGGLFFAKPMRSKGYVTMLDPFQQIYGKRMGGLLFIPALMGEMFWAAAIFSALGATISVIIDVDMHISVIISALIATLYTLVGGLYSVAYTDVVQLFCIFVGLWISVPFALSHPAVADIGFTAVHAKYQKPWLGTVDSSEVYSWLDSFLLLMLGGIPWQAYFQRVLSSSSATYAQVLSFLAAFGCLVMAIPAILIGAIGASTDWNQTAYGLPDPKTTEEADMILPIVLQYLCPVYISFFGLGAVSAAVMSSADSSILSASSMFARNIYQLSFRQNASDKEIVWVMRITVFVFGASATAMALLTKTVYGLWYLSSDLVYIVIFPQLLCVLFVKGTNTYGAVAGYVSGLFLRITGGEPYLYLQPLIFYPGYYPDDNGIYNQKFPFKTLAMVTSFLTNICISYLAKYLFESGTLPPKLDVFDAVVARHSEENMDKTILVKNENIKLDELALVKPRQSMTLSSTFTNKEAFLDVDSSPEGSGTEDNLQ
# PHOSPHO1 inh = PubChem AID 1565 | recombinant PHOSPHO1, absorbance phosphatase assay | inhibition, % at 13.3 µM | actives 1.1% (n = 290,000); in the data active = inhibition above about 60%
# CHT allo act = CHT positive allosteric modulators, primary screen, cell-based, membrane potential dye, choline EC20; High affinity choline transporter 1 (Homo sapiens), Q9GZV3; CHT-expressing cells; hits give high values; LV-AA mutant CHT in HEK293 cells; B-score at 10 µM; actives 0.49% (n = 310,000); AID 488977, 2010;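 active = initial fluorescence not abnormally high and integrated response B-score, plate-corrected, over 3 SD above library mean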
# HSF1 activator = HSF-1 activators, primary screen, NIH3T3-HGL cells, MG132 stress, luminescence, single point; AID 504408, 2011; actives 1.7% (n = 300,000); activation, % at 9 µM; NIH3T3-HGL HSF-1 luciferase reporter, 8 h; 100% = twice DMSO control signal;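 active = mean replicate activation of at least 50% with a set share of replicates each reaching 50%; inconclusive = only one of those two conditions met; inactive = mean below 50% and too few replicates reaching it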
# HSF1 inhib = HSF1 inhibitors in luciferase reporter cells, primary screen, cell-based, NIH3T3, luminescence | actives 0.77% (n = 300,000) | activity change, negative = inhibition, % at 7.5 µM (by protocol) | NIH3T3-HGL HSE-luciferase, MG132-induced, luminescence 8 h; hits give low values;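 active = more than half of replicate wells show activity change below -50%, luminescence cut by over half; inconclusive = some wells, but at most half, below -50%; inactive = no replicate well below -50%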;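 also: luciferase reports HSF-1 transcriptional activity via heat shock element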
# Hep lipid drop = inhibitors of hepatocyte lipid droplet formation, primary screen, imaging, high-throughput imaging, BODIPY stain; AML12 mouse hepatocytes, oleate lipid droplets; inhibition, % at 6.5 µM; actives 0.4% (n = 240,000); AID 1656, 2009;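 active = lipid droplet intensity inhibited by at least 50%, with more than 500 cells counted; inconclusive = wells with under 300 cells, treated as cytotoxic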
#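 material = mouse AML12 hepatocyte cell line, fixed after treatment | also added = 100 µM oleic acid challenge | doses = compound at 6.5 µM only | schedule = overnight exposure | technique = Image-based BODIPY and DAPI two-channel analysis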
# A number is an active result; i = inactive; ? = inconclusive; nt = not tested or not shown. The list is not random: actives were taken first. Their share in the collection is about 4.9%.
SMILES,CHT inh,PHOSPHO1 inh,CHT allo act,HSF1 activator,HSF1 inhib,Hep lipid drop
CC(C)(C)c1nn(-c2ccccc2)c2[nH]c(=O)c(CNCc3ccco3)cc12,i,i,i,i,i,nt
Brc1ccc2nc(N3CCN(c4ccccc4)CC3)sc2c1,i,i,i,73.1,i,i
COc1ccc(O)c(/C=N/NC(=S)NCCc2ccccc2)c1,i,i,i,i,i,i
C=CCc1cccc2cc(C(=O)Nc3cccc(C(=O)O)c3)c(=O)oc12,-6.5,i,i,i,i,i
CCn1c(COc2ccccc2)nnc1SCC(=O)CC(=O)Nc1ccccc1OC,i,92,i,i,i,nt
CC(=O)N1CC(C)Oc2ccc(S(=O)(=O)NC(CC(=O)O)c3ccccc3C)cc21 (stereo not given),i,64.9,i,i,i,i
CC(=O)c1cc(C(=O)Nc2ccc3ccccc3c2)c(C)o1,i,i,i,i,i,i
COCCN(C(=S)Nc1ccc(Cl)cc1OC)C1CCN(C(C)=O)CC1,i,i,i,i,i,i
O=C(/C=C/c1ccccc1)Nc1cc(NC(=O)/C=C/c2ccccc2)cc(C(=O)O)c1,i,i,i,i,i,i
COc1ccc(C)cc1NC(=O)NNC(=O)C(C)Oc1ccc([N+](=O)[O-])cc1 (stereo not given),i,i,i,i,i,i
Cc1cc(C(=O)NCC(=O)O)c(C)o1,i,i,i,i,i,i
COc1cc(C(=O)Nc2ccc(S(=O)(=O)Nc3ncccn3)cc2)c([N+](=O)[O-])cc1OC,i,i,i,i,i,i
COC(=O)C(=C/C(C)=C/c1cccs1)C(=O)OC,i,i,i,66.5,i,i
OCCC1CN(Cc2cccc(-n3cccn3)c2)CCN1Cc1ccccc1 (stereo not given),i,i,i,i,-65,i
N#Cc1c(N)sc(=S)c2c1CCCCC2,i,i,i,i,i,i
COc1ccc(C(=O)CC(=O)C(=O)Nc2cccc(F)c2)cc1,i,i,i,i,i,nt
COc1ccc(C2Nc3ccccc3C(=O)N2NS(=O)(=O)c2ccc(C)cc2)cc1 (stereo not given),i,i,i,57,i,i
COc1ccc(C)cc1NC(=O)C(=O)NNC(=O)COc1ccc(Cl)cc1,i,i,i,i,-85,i
C/C(=N\Nc1ccc(Cl)c(C(=O)O)c1)c1cccc([N+](=O)[O-])c1,i,i,i,i,i,i
CCCCN1CNC(=S)N(c2cc(C)ccc2C)C1,i,61,i,i,i,i
O=C(CC(Nc1ccc(F)cc1)C(=O)OCC(=O)c1cccs1)c1ccccc1 (stereo not given),i,i,i,89,i,i
CCc1cccc(NS(=O)(=O)c2ccc3c(c2)oc(=O)n3C)c1,i,67.5,i,i,i,nt
COC(=O)c1c(C(C)=O)c(C)n(C)c1C,i,i,i,i,i,i
COC(=O)c1cn(-c2nc(C)c3c(n2)CCC3)nn1,i,i,i,i,i,i
C=C1C(=O)C2=CC1CCC(=O)C1(C)CCC(OC(C)=O)C(C)(C)C1CC2O (stereo not given),nt,nt,nt,89,89,nt
SMILES,CHT inh,PHOSPHO1 inh,CHT allo act,HSF1 activator,HSF1 inhib,Hep lipid drop
Cn1c(=O)c2c(nc(SCC(=O)O)n2Cc2cc3c(cc2Cl)OCO3)n(C)c1=O,i,63.7,i,i,i,i
Cc1ccc(N(CC(=O)NCc2ccc(F)cc2)S(=O)(=O)c2c(C)nn(C)c2C)cc1,i,61.6,i,i,i,i
CN(C)S(=O)(=O)c1ccc(-c2csc(N/N=C/c3ccc(O)cc3)n2)cc1,i,i,i,i,i,i
CN(C)c1nc2c(N)ncnc2n1[C@H]1O[C@@H](CO)[C@H](O)[C@@H]1O,i,i,i,i,i,i
O=C(Nc1ccccn1)c1ccc2ccccc2n1,i,i,i,74.3,i,nt
CCOc1ccc(N=C2Sc3nc4ccc(C)cc4cc3CN2CCOC)cc1,i,i,i,i,i,i
Cc1cccc2nc(COc3ccc(-c4ccccc4)cc3)cn12,i,i,i,65.1,i,i
CCN(CC)C(=O)c1cc(-c2ccc(Br)cc2)on1,i,i,i,58,i,nt
CN(NC(=O)c1c(Cl)cccc1Cl)c1cccc(Cl)n1,i,i,i,i,i,i
Cc1cc(=O)[nH]c(N/N=C/c2cccs2)n1,i,i,i,i,i,i
CC(=O)N1CCN(c2ccc(NCc3ccccc3)cc2)CC1,i,i,i,i,i,nt
O=C(Nc1ccc2sccc2c1)c1ccc(Cl)s1,i,i,i,72.2,i,i
COc1cccc(C2c3c(oc4ccccc4c3=O)C(=O)N2Cc2ccco2)c1 (stereo not given),i,nt,i,58.7,i,nt
Cc1cc(/C=N\NC(=O)CC(=O)NC2CCCCC2)c(C)n1-c1ccc(Cl)c(Cl)c1,i,i,i,i,i,nt
CCCC(c1nnnn1C(C)(C)CC)N(Cc1ccco1)Cc1cc2ccc(OC)cc2[nH]c1=O (stereo not given),nt,i,nt,56.5,i,i
CC(C)[C@H](NC(=O)N1c2ccccc2NC(=O)[C@@H]1C(C)C)C(=O)N1CCC[C@H]1C(=O)O,i,i,i,i,i,i
CC(C)OCCCNc1ncc2c(n1)CC(c1ccc(N(C)C)cc1)CC2=O (stereo not given),i,i,i,i,i,nt
COc1ccccc1N1CCN(C(=O)c2ccc(Cn3c(=S)[nH]c4cc5c(cc4c3=O)OCO5)cc2)CC1,i,i,i,i,i,i
OC(CN1CCN(c2ccc(F)cc2)CC1)c1ccc(Cl)cc1 (stereo not given),i,i,i,i,i,nt
CCc1nnc(NS(=O)(=O)c2ccc(NC(=O)c3ccccc3C)cc2)s1,i,i,i,i,i,i
COc1ccc(S(=O)(=O)CCC(=O)Nc2cc(C)ccc2OC)cc1,i,i,i,i,-66,i
CCN(C(=O)CSc1nc2cc(C(=O)OC)ccc2c(=O)n1Cc1ccco1)c1cccc(C)c1,i,i,i,143.1,i,nt
COc1cccc(N(CC(=O)N2CCN(C)CC2)S(=O)(=O)c2ccc(C)cc2)c1,i,i,i,i,-85,nt
CCOc1ccc(CN(C)C(=O)c2ccc(NS(=O)(=O)c3ccc4[nH]c(=O)[nH]c4c3)cc2)cc1,i,nt,i,i,i,nt
C=CCn1c(=O)c2c(nc(Br)n2Cc2ccccc2Cl)n(C)c1=O,i,i,i,i,i,nt
